This passage reports Activity, IC50 and Ki results from ChEMBL document CHEMBL5346953, “Dual Piperidine-Based Histamine H3 and Sigma-1 Receptor Ligands in the Treatment of Nociceptive and Neuropathic Pain” (J Med Chem, 2023).

The nature of data set [1]: Neurotoxicity against mouse assessed as sedative effect at 15 mg/kg,ip observed after 30 mins of administration. Format: toxicity, organism-based. The following applies: in vivo, 0.5 h. In short, it runs like this:
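Spontaneous locomotor activity was recorded in mice after i.p. dosing at 15 or 30 mg/kg, compared with vehicle, as a test of sedation. Analysis was one-way ANOVA. […]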

Data set [2] is described as follows: Neurotoxicity against mouse assessed as decrease in time spent on rod at 15 mg/kg,ip administration at 24 rpm by rotarod test. Format: toxicity, organism-based. The following applies: in vivo. In short, it runs like this: (§1)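 Mice received 15 mg/kg i.p. or vehicle. Motor coordination was then measured as time on the rotarod, at 18 and 24 rpm, with a maximum of 60 s.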
(Falling from the rotarod earlier than controls is read as motor impairment.)

Data set [3] can be described thus: Neurotoxicity against mouse assessed as decrease in time spent on rod at 15 mg/kg,ip administration at 18 rpm by rotarod test. Format: toxicity, organism-based. The settings on record: in vivo. The essentials:
as §1

Data set [4] concerns the target T1, Histamine H3 receptor (Homo sapiens, UniProt Q9Y5N1). The data set can be described thus: Inhibition of recombinant human histamine H3 receptor stably expressed in HEK293 cells assessed as increase in cAMP accumulation in presence of forskolin incubated for 30 mins by TR-FRET LANCE assay. Format: functional, cell-based. Background: Changes in cAMP serve as a functional read-out for many G protein-coupled receptors.

Data set [5] has as its target T1, Histamine H3 receptor. As to the kind of experiment: Displacement of [3H]Nalpha-methylhistamine from recombinant human histamine H3 receptor stably expressed in HEK293 cells assessed as inhibition constant by competitive binding based radioligand depletion assay. Format: cell-based. Background: Displacement assays read how much labelled ligand stays bound in the presence of the test substance.

The target of data set [6] is Sigma non-opioid intracellular receptor 1 (Cavia porcellus, UniProt Q60492). The data set can be described thus: Displacement of [3H](+)-pentazocine from sigma 1 receptor in guinea pig brain membrane assessed as inhibition constant by liquid scintillation counter analysis. In kind it is cell membranes.
The nature of data set [7]: Neurotoxicity against mouse assessed as impairment of motor coordination at 15 mg/kg,ip administration at 24 rpm by rotarod test. In kind it is toxicity, organism-based. The settings on record: in vivo. The essentials: as §1
Data set [8] is described as follows: Neurotoxicity against mouse assessed as impairment of motor coordination at 15 mg/kg,ip administration at 18 rpm by rotarod test. Format: toxicity, organism-based. The following applies: in vivo. The essentials: as §1

T1 sequence (Q9Y5N1 whole entry): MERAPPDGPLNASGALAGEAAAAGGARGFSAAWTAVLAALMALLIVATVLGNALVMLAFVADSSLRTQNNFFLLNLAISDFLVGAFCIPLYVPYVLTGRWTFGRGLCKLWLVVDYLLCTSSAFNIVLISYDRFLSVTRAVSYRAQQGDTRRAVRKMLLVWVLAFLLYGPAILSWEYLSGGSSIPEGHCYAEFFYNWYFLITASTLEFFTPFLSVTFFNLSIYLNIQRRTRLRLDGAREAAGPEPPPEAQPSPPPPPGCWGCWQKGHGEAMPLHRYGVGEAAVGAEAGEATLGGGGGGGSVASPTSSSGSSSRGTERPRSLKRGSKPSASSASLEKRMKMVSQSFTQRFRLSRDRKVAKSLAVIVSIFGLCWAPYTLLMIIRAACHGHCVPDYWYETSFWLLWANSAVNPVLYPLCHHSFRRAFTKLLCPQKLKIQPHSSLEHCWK
Sigma non-opioid intracellular receptor 1, sequence (Q60492 whole entry): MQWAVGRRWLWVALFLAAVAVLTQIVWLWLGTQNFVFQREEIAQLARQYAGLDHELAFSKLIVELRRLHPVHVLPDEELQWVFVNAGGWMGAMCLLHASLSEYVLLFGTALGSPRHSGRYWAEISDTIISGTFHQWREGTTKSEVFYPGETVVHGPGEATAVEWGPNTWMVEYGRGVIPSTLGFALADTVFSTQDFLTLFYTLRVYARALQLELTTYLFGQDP

The term IC50 denotes the point on the concentration scale where inhibition reaches its midpoint. For the molecule `c1ccc(Nc2ccc(OCCCN3CCCCC3)cc2)cc1`, the Activity entry in data set [1], in data set [2] and in data set [3] was “Toxic” in each case. Moreover, on Histamine H3 receptor [4], the IC50 was determined as 83.7 nM.
What is called Ki is the dissociation constant of the complex between target and ligand, obtained from inhibition or displacement. With `N#Cc1ccc(-c2ccc(OCCCN3CCCCC3)cc2)cc1`, the Ki on Histamine H3 receptor [5] was 6.2 nM.
As to `c1cc(OCCCN2CCCCC2)ccc1CN1CCCCC1` [JNJ-5207852], the Ki in data set [6] is 1170 nM.
With `c1ccc(-c2ccc(OCCCN3CCCCCC3)cc2)cc1`, the Activity entry in data set [1], in data set [7] and in data set [8] was “Toxic” throughout. The IC50 at Histamine H3 receptor [4] was found to be 83.4 nM.
